Assay: Lethal dose of the compound, when administered intraperitoneally in mice
Assay type: toxicity, organism-based
Conditions: mouse, in vivo, ip
How it was run: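 Male Swiss Webster mice (15–20 g), five per dose level, at least four dose levels, given ip injection (0.10 mL/10 g) in normal saline or saline/phosphate-buffered saline, with EtOH up to 2.5% final for some; solvent-only control group.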

| Compound | LD50 [µmol/kg] |
| --- | --- |
| CC(C)(C)[C@H]1CC[C@@H](O)[C@H](N2CCC(c3ccccc3)CC2)C1 | 5.7 |
| OC1CCCC1N1CCC(c2ccccc2)CC1 (stereo not given) | > 200 |
| CC(=O)Nc1cccc2c1CC(N1CCC(c3ccccc3)CC1)C(O)C2 (stereo not given) | 1.7 |
| OC1CCCCC1N1CCC(Cc2ccccc2)CC1 (stereo not given) | > 180 |
| OC1Cc2ccccc2CC1N1CCC(c2ccccc2)CC1 (stereo not given) | 1.2 |
| CC1(O)CCCC[C@H]1N1CCC(c2ccccc2)CC1 (stereo not given in full) | > 180 |
| OC1CCCCC1N1CC=C(c2ccc(Cl)cc2)CC1 (stereo not given) | > 340 |
| O[C@H]1CCCC[C@@H]1N1CCC(c2ccccc2)CC1 | > 190 |
| CO[C@H]1CCC[C@@H](N2CCC(c3ccccc3)CC2)[C@@H]1O | 240 |
| C[N+]1(C2CCCCC2O)CCC(c2ccccc2)CC1 (stereo not given) | > 180 |
| CCC(O)CN1CCC(c2ccccc2)CC1 (stereo not given) | 300 |
| OC1CC2CCCCC2CC1N1CCC(c2ccccc2)CC1 (racemic) | 2 |
| OC1CCCCC1N1CCC(c2ccccc2)CC1 (racemic) | 16 |
| COc1ccccc1N1CCN(C2CC3CCCCC3CC2O)CC1 (racemic; 68) | 12 |
| O[C@@H]1CCCC[C@H]1N1CCC(c2ccccc2)CC1 [VESAMICOL] | 12 |

Source: ChEMBL document CHEMBL1124483 (J Med Chem, 1989)
